Assay results reported in PMC3625064 (Molecular cell, 2012).
Substitutions are numbered along the chain they refer to. Names and notes keep the numbering of the source. One block for each molecule: values may come before it. No end group written: not given here.

Assays:
LSD2 [1] = target: T1, LSD2 (Homo sapiens, UniProt Q8NB78); experiment: nucleosome demethylation assay, stimulation; assay type: biochemical
T1 sequence (Q8NB78 1-822): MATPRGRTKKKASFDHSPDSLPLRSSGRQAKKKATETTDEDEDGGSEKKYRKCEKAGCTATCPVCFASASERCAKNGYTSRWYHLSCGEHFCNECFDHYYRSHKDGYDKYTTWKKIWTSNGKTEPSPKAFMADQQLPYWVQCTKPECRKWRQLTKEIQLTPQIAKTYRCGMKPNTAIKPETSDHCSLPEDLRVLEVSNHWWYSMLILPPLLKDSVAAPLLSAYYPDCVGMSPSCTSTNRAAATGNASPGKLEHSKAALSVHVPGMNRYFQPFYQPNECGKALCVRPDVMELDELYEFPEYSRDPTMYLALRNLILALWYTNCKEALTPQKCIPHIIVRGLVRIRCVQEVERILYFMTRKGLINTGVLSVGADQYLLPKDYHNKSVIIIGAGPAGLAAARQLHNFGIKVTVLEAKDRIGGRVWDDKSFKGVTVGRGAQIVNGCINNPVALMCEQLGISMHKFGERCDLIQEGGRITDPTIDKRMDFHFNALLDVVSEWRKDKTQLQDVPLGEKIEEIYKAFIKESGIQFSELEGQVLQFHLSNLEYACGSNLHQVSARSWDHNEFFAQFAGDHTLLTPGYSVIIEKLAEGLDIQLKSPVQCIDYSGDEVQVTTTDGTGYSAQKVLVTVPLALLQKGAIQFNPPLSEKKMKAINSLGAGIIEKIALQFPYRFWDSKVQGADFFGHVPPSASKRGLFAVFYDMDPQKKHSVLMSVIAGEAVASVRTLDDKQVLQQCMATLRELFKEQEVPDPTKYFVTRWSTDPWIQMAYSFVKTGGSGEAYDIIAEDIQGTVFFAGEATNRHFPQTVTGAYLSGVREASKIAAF

LSD2 [2] = target: T1, LSD2; experiment: H3K4me2 peptide; assay type: biochemical; details: 50 μM H3K4me2 peptide (1–21), 50 mM Tris-HCl pH 8.5, 50 mM KCl, 5 mM MgCl2, 5% glycerol, 37°C, 30 min; MALDI-TOF MS
Summary of the method: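 Purified LSD2, full-length or truncated (residues 51–822), incubated with NPAC-derived peptides or proteins and 50 μM H3K4me2 peptide (residues 1–21, >95% pure by HPLC and MS) in 50 mM Tris-HCl pH 8.5, 50 mM KCl, 5 mM MgCl2, 5% glycerol, 37°C, 30 min. Products desalted on C18 tips; MALDI-TOF MS at constant laser intensity across samples.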

[3] = target: T2, LSD2 (residues 51–822), as crystallised with NPAC (human, UniProt Q8NB78 51-822); experiment: crystal structure
T2 sequence: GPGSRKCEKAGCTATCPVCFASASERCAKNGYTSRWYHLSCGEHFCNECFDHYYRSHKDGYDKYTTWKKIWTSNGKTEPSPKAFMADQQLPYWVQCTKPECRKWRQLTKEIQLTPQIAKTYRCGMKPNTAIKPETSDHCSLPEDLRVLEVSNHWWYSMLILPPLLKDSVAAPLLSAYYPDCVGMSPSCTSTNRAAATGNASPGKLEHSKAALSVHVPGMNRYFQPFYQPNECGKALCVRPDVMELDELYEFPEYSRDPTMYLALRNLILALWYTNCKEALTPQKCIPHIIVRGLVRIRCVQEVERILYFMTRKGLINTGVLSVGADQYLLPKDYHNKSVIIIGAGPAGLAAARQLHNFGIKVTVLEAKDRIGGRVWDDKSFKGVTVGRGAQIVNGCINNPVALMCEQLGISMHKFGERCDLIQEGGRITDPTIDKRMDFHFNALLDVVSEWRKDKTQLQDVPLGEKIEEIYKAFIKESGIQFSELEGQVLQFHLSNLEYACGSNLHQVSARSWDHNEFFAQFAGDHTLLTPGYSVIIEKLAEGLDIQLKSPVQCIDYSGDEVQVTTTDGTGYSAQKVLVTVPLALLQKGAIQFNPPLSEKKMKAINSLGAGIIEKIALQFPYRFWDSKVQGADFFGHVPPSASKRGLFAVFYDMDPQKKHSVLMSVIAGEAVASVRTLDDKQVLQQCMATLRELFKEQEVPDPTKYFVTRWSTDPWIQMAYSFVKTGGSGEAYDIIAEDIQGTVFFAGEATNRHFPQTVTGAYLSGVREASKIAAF

[4] = target: T3, LSD2 used for isothermal titration calorimetry (human, UniProt Q8NB78 1-822); experiment: ITC
T3 sequence (looked up): T1 sequence (Q8NB78 1-822)

LSD2 [5] = target: T1, LSD2; experiment: GST pull-down of His-LSD2; assay type: binding; details: GST pull-down of purified His-LSD2, SDS-PAGE, Coomassie blue staining
Summary of the method: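 GST and GST-tagged wild-type or mutant NPAC proteins (linker-region and binding-site mutants) were used to pull down purified His-LSD2. His-LSD2 in input and bound fractions was resolved by SDS-PAGE and stained with Coomassie blue.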

[6] = test system: LSD2 histone demethylation in U2OS cells; experiment: immunofluorescence of histone marks in U2OS cells coexpressing LSD2 and NPAC; assay type: cell-based; details: coexpression of NPAC and LSD2; Figure S1D and data not shown
Summary of the method: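 U2OS cells were transiently transfected with GFP-LSD2 alone or together with NPAC. Histone methylation marks were then detected by immunofluorescence with DAPI as DNA counterstain. Cells expressing similar levels of GFP-LSD2 were compared.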

LSD1 = experiment: nucleosome demethylation by LSD1, stimulation by NPAC; assay type: biochemical, human; details: nucleosomes; Figure S1B
nucleosomal H3K4me2 = experiment: nucleosome demethylation assay, demethylase activity toward nucleosomal H3K4me2; assay type: biochemical; details: recombinant NPAC, or NPAC complex purified from HeLa cells via TAP; immunoblot
Summary of the method: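 Nucleosomes purified from HeLa cells were incubated with tandem-affinity-purified NPAC or LSD2 complexes from HeLa cells, with or without added recombinant NPAC. H3K4 demethylation was assessed by SDS-PAGE and immunoblot with methylation-specific histone H3 antibodies.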

LSD2 [7] = target: T1, LSD2; experiment: shorter H3K4me2 peptide; assay type: biochemical; details: H3K4me2 peptide (residues 1–15) as substrate; Figures S6A and S6B
Summary of the method: (§1)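 Purified LSD2 (full-length or residues 51–822) was incubated with NPAC-derived peptides or proteins and an H3K4me2 peptide substrate. Products were desalted on C18 tips and analysed by MALDI-TOF MS at constant laser intensity for me1/me2 masses.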

LSD2 [8] = target: T1, LSD2; experiment: longer H3K4me2 peptide; assay type: biochemical; details: H3K4me2 peptide (1–44) as substrate; Figure S6C
Summary of the method: as §1

- binding result [3]: binds
B1: NPAC linker region (amino acids 152–268), as crystallised with LSD2 (domain or fragment, UniProt Q49A26 152-268, looked up)
chain: SERGSKSPLKRAQEQSPRKRGRPPKDEKDLTIPESSTVKGMMAGPMAAFKWQPTASEPVKDADPHFHHFLLSQTEKPAVCYQAITKKLKICEEETGSTSIQAADSTAVNGSITPTDK

- Kd [4]: 930 ± 70 nM
Molecule: DPHAHHFLLSQT (peptide, UniProt Q49A26 214-225, looked up) [NPAC dodecapeptide (residues 214–225) F217A]

- cofactor activity with shorter H3K4me2 peptide (residues 1–15) (LSD2 [7]): did not detect NPAC cofactor activity
B3: NPAC: NPAC/GLYR1 (UniProtKB/Swiss-Prot ID: Q49A26), contains PWWP domain, AT-hook motif, and dehydrogenase domain (protein, UniProt Q49A26 1-553, looked up)
Cytokine-like nuclear factor …: MAAVSLRLGDLVWGKLGRYPPWPGKIVNPPKDLKKPRGKKCFFVKFFGTEDHAWIKVEQLKPYHAHKEEMIKINKGKRFQQAVDAVEEFLRRAKGKDQTSSHNSSDDKNRRNSSEERSRPNSGDEKRKLSLSEGKVKKNMGEGKKRVSSGSSERGSKSPLKRAQEQSPRKRGRPPKDEKDLTIPESSTVKGMMAGPMAAFKWQPTASEPVKDADPHFHHFLLSQTEKPAVCYQAITKKLKICEEETGSTSIQAADSTAVNGSITPTDKKIGFLGLGLMGSGIVSNLLKMGHTVTVWNRTAEKCDLFIQEGARLGRTPAEVVSTCDITFACVSDPKAAKDLVLGPSGVLQGIRPGKCYVDMSTVDADTVTELAQVIVSRGGRFLEAPVSGNQQLSNDGMLVILAAGDRGLYEDCSSCFQAMGKTSFFLGEVGNAAKMMLIVNMVQGSFMATIAEGLTLAQVTGQSQQTLLDILNQGQLASIFLDQKCQNILQGNFKPDFYLKYIQKDLRLAIALGDAVNHPTPMAAAANEVYKRAKALDQSDNDMSAVYRAYIH
modifications: His tag
- change of H3K9me2 and other histone marks [6]: no detectable changes
- stimulatory effect on nucleosome demethylation by LSD1 (LSD1): no stimulatory effect
- histone demethylase activity toward nucleosomes (nucleosomal H3K4me2): possesses no demethylase activity

More lines, now with the values behind:

Molecule: DPHFHHFLLSQT [NP.WT]
- cofactor activity stimulating LSD2 demethylation of nucleosomes and synthetic histone peptides (summary) (LSD2 [1]; independent of PWWP module, discussion): robust cofactor activity
- cofactor activity for LSD2 with H3K4me2 peptide (residues 1–21) as substrate (LSD2 [2]): can stimulate LSD2-mediated demethylation of H3K4me2 peptides

Molecule: DPHFHHFLLSQT (peptide, UniProt Q49A26 214-225, looked up) [wild-type NPAC dodecapeptide (residues 214–225)]
- Kd [4]: 920 ± 80 nM

B2: NP.d3: truncation protein containing the linker region, residues 152–252; GST-tagged (protein)
chain: SERGSKSPLKRAQEQSPRKRGRPPKDEKDLTIPESSTVKGMMAGPMAAFKWQPTASEPVKDADPHFHHFLLSQTEKPAVCYQAITKKLKICEEETGSTSIQ
modifications: left off: GST, end not stated, kept
- LSD2 binding / interaction (LSD2 [5]): capable of directly interacting with LSD2
- LSD2 binding / interaction (LSD2 [5]; listed as linker region of NPAC): sufficient for LSD2 binding
- cofactor activity for LSD2 with H3K4me2 peptide (residues 1–21) as substrate (LSD2 [2]): strong cofactor activity for LSD2

B4: NPAC F217A protein: full-length F217A NPAC protein (protein, UniProt Q49A26 1-553, looked up, variant F217A)
chain: B3 Cytokine-like nuclear factor … with F217A
modifications: full-length
- cofactor activity of full-length NPAC protein, more NPAC and LSD2 proteins (LSD2 [1]; nucleosome demethylation, more NPAC and LSD2 proteins used, Figure S6E): residual stimulatory activity
- stimulation of LSD2 demethylation of the longer H3K4me2 peptide (1–44) (LSD2 [8]): very weak or undetectable
